Measurements reported in ChEMBL document CHEMBL4428070, “Design, synthesis, and evaluation of 4,6-diaminonicotinamide derivatives as novel and potent immunomodulators targeting JAK3” (Bioorg Med Chem, 2016).

Columns and labels:
[1] = target: Tyrosine-protein kinase JAK2 (Homo sapiens, UniProt O60674); assay: Inhibition of human JAK2 assessed as reduction in phosphorylation of Biotin-Lyn-Substrate-2 after 1 hr in presence of ATP by ELISA
[2] = target: Tyrosine-protein kinase JAK1 (Homo sapiens, UniProt P23458); assay: Inhibition of human JAK1 assessed as reduction in phosphorylation of Biotin-Lyn-Substrate-2 after 1 hr in presence of ATP by ELISA
[3] = target: T1, Tyrosine-protein kinase JAK3 (Homo sapiens, UniProt P52333); assay: Inhibition of human JAK3 assessed as reduction in phosphorylation of Biotin-Lyn-Substrate-2 after 1 hr in presence of ATP by ELISA
T1 sequence (P52333 whole entry): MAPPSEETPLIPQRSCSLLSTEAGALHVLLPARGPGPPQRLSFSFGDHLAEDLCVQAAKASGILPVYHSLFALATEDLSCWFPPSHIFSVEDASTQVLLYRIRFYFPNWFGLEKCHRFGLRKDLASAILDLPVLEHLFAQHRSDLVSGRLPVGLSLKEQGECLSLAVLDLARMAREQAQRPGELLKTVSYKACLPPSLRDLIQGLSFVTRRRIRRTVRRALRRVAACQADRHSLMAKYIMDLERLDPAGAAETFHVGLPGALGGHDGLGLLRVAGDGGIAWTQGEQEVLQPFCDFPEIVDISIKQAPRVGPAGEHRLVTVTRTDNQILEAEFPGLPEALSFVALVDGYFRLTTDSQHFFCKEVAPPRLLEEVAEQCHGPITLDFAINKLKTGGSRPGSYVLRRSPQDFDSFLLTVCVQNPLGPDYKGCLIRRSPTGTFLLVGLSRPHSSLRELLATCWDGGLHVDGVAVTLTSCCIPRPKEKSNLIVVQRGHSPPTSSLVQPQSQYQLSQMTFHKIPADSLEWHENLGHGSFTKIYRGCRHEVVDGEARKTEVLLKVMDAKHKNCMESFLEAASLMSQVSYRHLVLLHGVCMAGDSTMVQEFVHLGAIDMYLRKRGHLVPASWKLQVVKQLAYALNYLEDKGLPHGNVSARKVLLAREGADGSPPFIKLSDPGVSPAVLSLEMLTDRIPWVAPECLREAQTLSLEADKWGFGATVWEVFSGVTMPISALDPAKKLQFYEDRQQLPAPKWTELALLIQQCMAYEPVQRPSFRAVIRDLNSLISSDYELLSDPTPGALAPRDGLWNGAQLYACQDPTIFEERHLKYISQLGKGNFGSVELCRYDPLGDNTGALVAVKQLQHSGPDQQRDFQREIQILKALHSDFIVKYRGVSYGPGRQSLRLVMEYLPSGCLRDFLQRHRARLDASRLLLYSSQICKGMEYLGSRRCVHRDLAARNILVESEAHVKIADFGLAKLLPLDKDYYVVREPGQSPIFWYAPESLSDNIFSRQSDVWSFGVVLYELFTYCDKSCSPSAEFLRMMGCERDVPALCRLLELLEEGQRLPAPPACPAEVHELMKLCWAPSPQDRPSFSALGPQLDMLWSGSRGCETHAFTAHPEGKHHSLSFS

[4] = target: Voltage-gated inwardly rectifying potassium channel KCNH2 (Homo sapiens, UniProt Q12809); assay: Inhibition of human ERG expressed in CHO-K1 cells after 10 mins by Rb efflux assay; assay type: cell-based
[5] = target: Tyrosine-protein kinase JAK3 (Homo sapiens) (UniProt P52333); assay: Inhibition of human JAK3 assessed as phosphorylation of Biotin-Lyn-Substrate-2 at 1 uM after 1 hr in presence of ATP by ELISA
[6] = AUC (0 to 24 hrs) in rat at 1 mg/kg, iv; assay type: ADME, organism-based; design: dose 1 mg/kg, time < 24 hr, route intravenous; settings: in vivo
[7] = target: T2, CDK2/Cyclin A2 (Homo sapiens) (UniProt P24941+P20248); assay: Inhibition of CDK2/CycA (unknown origin) at 0.1 uM; assay type: protein-complex assay
[8] = target: Casein kinase I isoform delta (Homo sapiens) (UniProt P48730); assay: Inhibition of CK1delta (unknown origin) at 1 uM
[9] = Intrinsic clearance in rat liver microsomes in presence of NADPH; assay type: ADME, Microsome; settings: read-out: CLH
How it was run: (§1)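 Incubation with rat or human liver microsomes plus NADPH-generating system; intrinsic clearance expressed as mL/min/kg (n=2).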

[10] = AUC (0 to 24 hrs) in rat at 1 mg/kg, po; assay type: ADME, organism-based; design: dose 1 mg/kg, time < 24 hr, route oral; settings: in vivo
[11] = Cmax in rat at 1 mg/kg, po; assay type: ADME, organism-based; design: dose 1 mg/kg, route oral; settings: in vivo
[12] = target: T2, CDK2/Cyclin A2 (Homo sapiens); assay: Inhibition of CDK2/CycA (unknown origin) at 1 uM; assay type: protein-complex assay
[13] = Intrinsic clearance in human liver microsomes in presence of NADPH; assay type: ADME, Microsome; settings: read-out: CLH; how it was run: as §1
[14] = target: Mitogen-activated protein kinase kinase kinase 9 (Homo sapiens) (UniProt P80192); assay: Inhibition of MLK1 (unknown origin) at 0.01 uM
[15] = target: Receptor tyrosine-protein kinase erbB-2 (Homo sapiens) (UniProt P04626); assay: Inhibition of HER2 (unknown origin) at 1 uM
[16] = target: Ephrin type-A receptor 2 (Homo sapiens) (UniProt P29317); assay: Inhibition of EPHA2 (unknown origin) at 1 uM
[17] = Oral bioavailability in rat at 1 mg/kg; assay type: ADME, organism-based; settings: in vivo
[18] = target: Focal adhesion kinase 1 (Homo sapiens) (UniProt Q05397); assay: Inhibition of FAK (unknown origin) at 1 uM
[19] = target: RAC-alpha serine/threonine-protein kinase (Homo sapiens) (UniProt P31749); assay: Inhibition of AKT1 (unknown origin) at 1 uM
[20] = target: Tyrosine-protein kinase BTK (Homo sapiens) (UniProt Q06187); assay: Inhibition of BTK (unknown origin) at 1 uM
Rattus norvegicus [21] = assay: Immunomodulatory activity in ACI-to-Lewis rat heterotopic cardiac transplant model assessed as cardiac allograft survival at 10 mg/kg, po coadministered with tacrolimus at 0.02 mg/kg, im dosed from day of transplantation once daily for 14 consecutive days; assay type: functional
How it was run: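 ACI rat hearts transplanted heterotopically into Lewis recipients. Oral drug given once daily for 14 consecutive days starting on the day of operation. In the combination arm, tacrolimus was given intramuscularly once daily. Cardiac allograft survival was checked by daily palpation for 28 days and expressed as median survival time (MST).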

[22] = Total clearance in rat at 1 mg/kg, iv; assay type: ADME, organism-based; settings: in vivo
[23] = Half life in rat at 1 mg/kg, iv; assay type: ADME, organism-based; settings: in vivo
[24] = target: High affinity nerve growth factor receptor (Homo sapiens) (UniProt P04629); assay: Inhibition of TRKA (unknown origin) at 1 uM
[25] = Effective permeability of the compound at pH 6.5 by PAMPA; assay type: ADME; settings: read-out: Peff
How it was run: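 Parallel artificial membrane permeability assay, donor buffer pH 6.5; effective permeability reported in cm/sec (n=3).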

[26] = target: Epidermal growth factor receptor (Homo sapiens) (UniProt P00533); assay: Inhibition of EGFR (unknown origin) at 1 uM
[27] = target: Mitogen-activated protein kinase kinase kinase 9 (Homo sapiens) (UniProt P80192); assay: Inhibition of MLK1 (unknown origin) at 1 uM
[28] = target: Tyrosine-protein kinase ABL1 (Homo sapiens) (UniProt P00519); assay: Inhibition of ABL (unknown origin) at 1 uM
[29] = Tmax in rat at 1 mg/kg, po; assay type: ADME, organism-based; settings: in vivo
[30] = target: Mitogen-activated protein kinase kinase kinase 9 (Homo sapiens) (UniProt P80192); assay: Inhibition of MLK1 (unknown origin) at 0.1 uM
[31] = target: Tyrosine-protein kinase ZAP-70 (Homo sapiens) (UniProt P43403); assay: Inhibition of ZAP70 (unknown origin) at 1 uM
[32] = target: Aurora kinase C (Homo sapiens) (UniProt Q9UQB9); assay: Inhibition of AurC (unknown origin) at 1 uM
[33] = target: High affinity nerve growth factor receptor (Homo sapiens) (UniProt P04629); assay: Inhibition of TRKA (unknown origin) at 0.01 uM
[34] = target: Bone morphogenetic protein receptor type-1A (Homo sapiens) (UniProt P36894); assay: Inhibition of BMPR1A (unknown origin) at 1 uM
[35] = target: High affinity nerve growth factor receptor (Homo sapiens) (UniProt P04629); assay: Inhibition of TRKA (unknown origin) at 0.1 uM
[36] = target: Serine/threonine-protein kinase Chk1 (Homo sapiens) (UniProt O14757); assay: Inhibition of CHK1 (unknown origin) at 1 uM
[37] = target: Calcium/calmodulin-dependent protein kinase type II subunit alpha (Homo sapiens) (UniProt Q9UQM7); assay: Inhibition of CaMK2alpha (unknown origin) at 1 uM
[38] = target: Angiopoietin-1 receptor (Homo sapiens) (UniProt Q02763); assay: Inhibition of TIE2 (unknown origin) at 1 uM
[39] = target: T2, CDK2/Cyclin A2 (Homo sapiens); assay: Inhibition of CDK2/CycA (unknown origin) at 0.01 uM; assay type: protein-complex assay
[40] = Volume of distribution at steady state in rat at 1 mg/kg, iv; assay type: ADME, organism-based; settings: in vivo, read-out: Vdss
Rattus norvegicus [41] = assay: Immunomodulatory activity in ACI-to-Lewis rat heterotopic cardiac transplant model assessed as mean survival time at 0.02 mg/kg, im dosed from day of transplantation once daily for 14 consecutive days measured for 28 days; assay type: functional

Sequence of Tyrosine-protein kinase JAK1 (P23458 whole entry): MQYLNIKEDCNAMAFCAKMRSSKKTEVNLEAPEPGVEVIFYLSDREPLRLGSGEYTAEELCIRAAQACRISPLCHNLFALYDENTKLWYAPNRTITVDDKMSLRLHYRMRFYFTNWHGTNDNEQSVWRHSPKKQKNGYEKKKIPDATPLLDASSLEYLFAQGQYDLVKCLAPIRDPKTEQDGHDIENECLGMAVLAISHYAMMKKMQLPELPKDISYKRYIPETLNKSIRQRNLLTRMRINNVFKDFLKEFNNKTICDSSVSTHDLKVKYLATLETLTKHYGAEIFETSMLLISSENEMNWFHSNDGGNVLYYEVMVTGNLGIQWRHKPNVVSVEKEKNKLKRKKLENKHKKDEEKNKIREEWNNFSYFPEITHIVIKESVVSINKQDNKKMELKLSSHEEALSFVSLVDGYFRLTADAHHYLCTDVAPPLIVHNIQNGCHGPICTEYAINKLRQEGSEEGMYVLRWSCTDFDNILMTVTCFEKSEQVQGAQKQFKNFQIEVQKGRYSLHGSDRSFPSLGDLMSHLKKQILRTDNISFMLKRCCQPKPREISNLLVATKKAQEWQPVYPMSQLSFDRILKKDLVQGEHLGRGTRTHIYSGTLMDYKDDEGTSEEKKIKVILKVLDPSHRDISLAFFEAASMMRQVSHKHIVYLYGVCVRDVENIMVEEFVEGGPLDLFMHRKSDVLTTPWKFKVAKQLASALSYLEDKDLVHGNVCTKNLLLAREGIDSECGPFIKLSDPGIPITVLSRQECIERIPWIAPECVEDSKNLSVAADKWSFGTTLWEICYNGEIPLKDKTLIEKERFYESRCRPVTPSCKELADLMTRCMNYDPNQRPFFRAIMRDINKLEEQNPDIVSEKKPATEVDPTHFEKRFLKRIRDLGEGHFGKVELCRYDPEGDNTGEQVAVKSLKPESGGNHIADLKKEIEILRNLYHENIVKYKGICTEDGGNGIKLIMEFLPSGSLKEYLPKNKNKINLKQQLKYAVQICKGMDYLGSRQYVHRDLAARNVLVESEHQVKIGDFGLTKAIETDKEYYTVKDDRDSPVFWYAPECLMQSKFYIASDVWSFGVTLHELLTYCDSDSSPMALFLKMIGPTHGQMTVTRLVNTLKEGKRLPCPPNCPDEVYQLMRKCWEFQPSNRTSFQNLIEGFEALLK
Sequence of Mitogen-activated protein kinase kinase kinase 9 (Homo sapiens) (P80192 whole entry, looked up): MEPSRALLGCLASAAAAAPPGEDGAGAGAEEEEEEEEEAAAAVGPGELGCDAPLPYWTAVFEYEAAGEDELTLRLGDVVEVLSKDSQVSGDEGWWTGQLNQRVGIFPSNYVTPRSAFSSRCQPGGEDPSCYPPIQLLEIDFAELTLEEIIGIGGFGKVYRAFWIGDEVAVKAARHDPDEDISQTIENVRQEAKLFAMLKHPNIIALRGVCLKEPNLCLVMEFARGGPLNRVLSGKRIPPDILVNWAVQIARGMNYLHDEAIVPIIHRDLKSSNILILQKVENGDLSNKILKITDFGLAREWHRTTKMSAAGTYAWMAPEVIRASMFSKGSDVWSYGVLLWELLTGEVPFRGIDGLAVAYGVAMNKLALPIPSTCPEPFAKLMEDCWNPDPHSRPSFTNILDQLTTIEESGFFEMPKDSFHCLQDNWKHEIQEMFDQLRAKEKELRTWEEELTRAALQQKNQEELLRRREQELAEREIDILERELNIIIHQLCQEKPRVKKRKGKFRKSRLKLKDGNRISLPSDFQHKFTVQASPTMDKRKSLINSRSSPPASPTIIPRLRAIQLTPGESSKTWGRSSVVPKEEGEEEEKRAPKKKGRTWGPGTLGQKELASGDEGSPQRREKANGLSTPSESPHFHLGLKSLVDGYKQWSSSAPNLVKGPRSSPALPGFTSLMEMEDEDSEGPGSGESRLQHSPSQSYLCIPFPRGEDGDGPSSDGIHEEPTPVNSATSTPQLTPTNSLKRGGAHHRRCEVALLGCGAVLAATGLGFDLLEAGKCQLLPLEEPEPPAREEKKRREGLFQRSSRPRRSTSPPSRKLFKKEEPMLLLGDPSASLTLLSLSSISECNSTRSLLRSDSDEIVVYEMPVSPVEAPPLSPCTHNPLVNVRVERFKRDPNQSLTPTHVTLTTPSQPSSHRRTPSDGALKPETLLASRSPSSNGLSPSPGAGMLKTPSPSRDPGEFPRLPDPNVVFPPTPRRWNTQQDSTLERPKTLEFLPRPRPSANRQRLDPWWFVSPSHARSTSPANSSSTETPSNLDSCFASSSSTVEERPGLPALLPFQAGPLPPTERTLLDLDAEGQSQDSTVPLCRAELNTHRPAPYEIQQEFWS
Sequence of Tyrosine-protein kinase JAK2 (O60674 whole entry): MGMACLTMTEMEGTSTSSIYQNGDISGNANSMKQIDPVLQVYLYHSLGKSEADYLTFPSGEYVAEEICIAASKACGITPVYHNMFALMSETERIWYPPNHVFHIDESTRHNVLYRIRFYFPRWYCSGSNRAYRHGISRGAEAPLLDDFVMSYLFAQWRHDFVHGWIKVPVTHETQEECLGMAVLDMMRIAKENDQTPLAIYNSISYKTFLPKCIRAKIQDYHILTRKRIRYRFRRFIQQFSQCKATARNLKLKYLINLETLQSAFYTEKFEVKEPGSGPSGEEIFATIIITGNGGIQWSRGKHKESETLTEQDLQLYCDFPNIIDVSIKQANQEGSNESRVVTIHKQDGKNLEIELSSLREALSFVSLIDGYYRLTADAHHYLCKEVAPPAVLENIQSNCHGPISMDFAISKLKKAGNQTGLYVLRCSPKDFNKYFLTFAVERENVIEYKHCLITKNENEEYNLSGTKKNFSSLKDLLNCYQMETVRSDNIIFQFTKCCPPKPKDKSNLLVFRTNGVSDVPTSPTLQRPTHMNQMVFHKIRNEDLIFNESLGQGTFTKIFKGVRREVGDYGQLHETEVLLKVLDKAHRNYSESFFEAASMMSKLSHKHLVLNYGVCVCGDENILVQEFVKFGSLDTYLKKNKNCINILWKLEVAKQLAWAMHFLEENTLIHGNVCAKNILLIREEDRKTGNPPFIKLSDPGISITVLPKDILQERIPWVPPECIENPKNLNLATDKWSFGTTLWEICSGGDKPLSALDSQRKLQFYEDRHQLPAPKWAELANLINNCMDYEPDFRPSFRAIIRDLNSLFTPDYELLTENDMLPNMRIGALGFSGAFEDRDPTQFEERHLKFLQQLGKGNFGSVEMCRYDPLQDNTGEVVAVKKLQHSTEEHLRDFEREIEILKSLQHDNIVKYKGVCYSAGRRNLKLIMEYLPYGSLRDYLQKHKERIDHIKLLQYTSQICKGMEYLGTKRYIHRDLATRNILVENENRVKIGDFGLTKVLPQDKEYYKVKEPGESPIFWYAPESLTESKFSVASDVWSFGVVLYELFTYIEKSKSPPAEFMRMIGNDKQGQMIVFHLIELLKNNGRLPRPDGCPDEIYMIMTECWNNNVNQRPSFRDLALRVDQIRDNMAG
Sequence of Voltage-gated inwardly rectifying potassium channel KCNH2 (Q12809 whole entry): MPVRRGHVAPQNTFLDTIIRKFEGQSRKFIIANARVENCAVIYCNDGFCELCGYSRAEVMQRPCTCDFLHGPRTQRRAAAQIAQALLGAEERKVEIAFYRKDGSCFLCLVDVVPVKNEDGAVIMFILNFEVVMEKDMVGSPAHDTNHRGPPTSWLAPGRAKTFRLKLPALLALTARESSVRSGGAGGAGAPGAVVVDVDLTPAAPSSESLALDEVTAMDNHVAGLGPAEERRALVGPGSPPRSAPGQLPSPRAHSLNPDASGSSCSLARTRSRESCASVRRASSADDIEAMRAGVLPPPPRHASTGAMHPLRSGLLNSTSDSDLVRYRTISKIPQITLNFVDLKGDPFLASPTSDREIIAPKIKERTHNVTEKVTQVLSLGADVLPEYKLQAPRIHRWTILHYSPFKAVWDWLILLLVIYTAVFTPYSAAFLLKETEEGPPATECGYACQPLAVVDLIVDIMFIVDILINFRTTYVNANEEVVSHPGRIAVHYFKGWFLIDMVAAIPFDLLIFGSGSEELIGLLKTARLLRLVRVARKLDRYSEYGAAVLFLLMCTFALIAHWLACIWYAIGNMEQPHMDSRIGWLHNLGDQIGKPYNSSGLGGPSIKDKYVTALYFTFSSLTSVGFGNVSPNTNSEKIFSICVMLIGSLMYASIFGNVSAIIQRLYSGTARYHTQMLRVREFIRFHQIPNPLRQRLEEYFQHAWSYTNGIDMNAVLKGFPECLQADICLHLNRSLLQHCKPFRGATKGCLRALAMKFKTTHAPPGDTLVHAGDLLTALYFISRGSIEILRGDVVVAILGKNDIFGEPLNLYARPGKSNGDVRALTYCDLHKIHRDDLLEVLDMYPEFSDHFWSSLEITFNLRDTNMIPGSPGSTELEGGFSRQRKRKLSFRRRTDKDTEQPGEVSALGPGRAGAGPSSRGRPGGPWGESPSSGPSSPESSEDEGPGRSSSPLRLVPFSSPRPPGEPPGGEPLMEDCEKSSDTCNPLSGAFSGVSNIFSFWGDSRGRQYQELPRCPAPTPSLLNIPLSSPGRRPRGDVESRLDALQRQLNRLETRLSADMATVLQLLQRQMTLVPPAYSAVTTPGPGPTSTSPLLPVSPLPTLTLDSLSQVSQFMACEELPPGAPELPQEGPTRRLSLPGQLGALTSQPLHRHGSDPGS
Sequence of Casein kinase I isoform delta (Homo sapiens) (P48730 whole entry, looked up, canonical isoform): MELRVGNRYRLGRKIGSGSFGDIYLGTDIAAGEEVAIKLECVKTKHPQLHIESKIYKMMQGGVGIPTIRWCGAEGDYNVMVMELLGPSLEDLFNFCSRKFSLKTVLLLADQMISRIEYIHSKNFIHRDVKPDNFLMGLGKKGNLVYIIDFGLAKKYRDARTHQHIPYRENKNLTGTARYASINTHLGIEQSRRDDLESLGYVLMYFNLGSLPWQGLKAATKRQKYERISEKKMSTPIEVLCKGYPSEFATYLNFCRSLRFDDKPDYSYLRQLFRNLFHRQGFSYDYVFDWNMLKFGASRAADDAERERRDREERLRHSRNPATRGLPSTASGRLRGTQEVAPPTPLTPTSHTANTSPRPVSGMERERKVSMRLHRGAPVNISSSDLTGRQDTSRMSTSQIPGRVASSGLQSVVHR

Structure (SMILES): N#Cc1ccc(N2CCC(Nc3cc(Nc4cnccn4)ncc3C(N)=O)CC2)nc1
- IC50 [1]: 4.1 nM
- IC50 [2]: 2.5 nM
- IC50 [3]: 0.72 nM
- IC50 [4]: 7700 nM

Structure (SMILES): NC(=O)c1cnc(N)cc1NCc1ccccc1
- inhibition [5]: 41%
- IC50 [3]: > 1000 nM

Structure (SMILES): Cc1nccc(Nc2cc(NC3CCN(c4ccc(C#N)cc4)CC3)c(C(N)=O)cn2)n1
- AUC(0-t) at 24 h [6]: 1180 ng·h/mL
- inhibition [7]: 76%
- IC50 [1]: 3.5 nM
- inhibition [8]: 25%
- CLint scaled [9]: 146 mL/min/kg
- AUC(0-t) at 24 h [10]: 278 ng·h/mL
- Cmax [11]: 52.9 ng/mL
- inhibition [12]: 96%
- CLint scaled [13]: 109 mL/min/kg
- inhibition [14]: 26%
- inhibition [15]: 14%
- inhibition [16]: 11%
- bioavailability [17]: 23.6%
- inhibition [18]: 18%
- inhibition [19]: 10%
- IC50 [2]: 4.2 nM
- inhibition [20]: 49%
- MST (Rattus norvegicus [21]): 22.5 days
- clearance [22]: 14.3 mL/min/kg
- half-life [23]: 3.4 h
- inhibition [24]: 94%
- Papp [25]: > 30 ×10⁻⁶ cm/s
- inhibition [26]: 19%
- inhibition [27]: 96%
- inhibition [28]: 54%
- Tmax [29]: 0.4 h
- inhibition [30]: 84%
- IC50 [4]: > 100000 nM
- inhibition [31]: -2%
- inhibition [32]: 28%
- inhibition [33]: 8%
- inhibition [34]: 3%
- inhibition [35]: 49%
- inhibition [36]: 33%
- inhibition [37]: -1%
- inhibition [38]: 8%
- inhibition [39]: 27%
- Vd [40]: 3.5 L/kg

Structure (SMILES): N#Cc1ccc(N2CCC(Nc3cc(Nc4ccccn4)ncc3C(N)=O)CC2)nc1
- IC50 [2]: 2.9 nM
- IC50 [3]: 0.46 nM
- IC50 [4]: 360 nM

Structure (SMILES): Cc1cnc(Nc2cc(NC3CCN(c4ccc(C#N)cn4)CC3)c(C(N)=O)cn2)cn1
- IC50 [1]: 5.3 nM
- IC50 [2]: 6.7 nM
- IC50 [3]: 1.1 nM
- IC50 [4]: 4800 nM

Structure (SMILES): N#Cc1ccc(N2CCC(Nc3cc(Nc4ccccc4)ncc3C(N)=O)CC2)nc1
- IC50 [1]: 190 nM
- IC50 [3]: 18 nM

Structure (SMILES): Cc1cncc(Nc2cc(NC3CCN(c4ccc(C#N)cn4)CC3)c(C(N)=O)cn2)n1
- IC50 [1]: 4 nM
- IC50 [2]: 1.9 nM
- IC50 [3]: 1 nM
- IC50 [4]: 5400 nM

Structure (SMILES): C[C@@H]1CCCC[C@@H]1Nc1cc(Nc2ccccc2)ncc1C(N)=O
- IC50 [3]: 37 nM

Structure (SMILES): N#Cc1ccc(N2CCC(Nc3cc(Nc4ccncn4)ncc3C(N)=O)CC2)nc1
- IC50 [1]: 5.5 nM
- IC50 [2]: 3.5 nM
- IC50 [3]: 0.61 nM
- IC50 [4]: 17000 nM

Structure (SMILES): Cc1nc2ccc(Nc3cc(NC4CCN(c5ccc(C#N)cn5)CC4)c(C(N)=O)cn3)cc2o1
- IC50 [1]: 130 nM
- IC50 [3]: 25 nM

Structure (SMILES): C=CC[C@@H]1/C=C(\C)C[C@H](C)C[C@H](OC)[C@H]2O[C@@](O)(C(=O)C(=O)N3CCCC[C@H]3C(=O)O[C@H](/C(C)=C/[C@@H]3CC[C@@H](O)[C@H](OC)C3)[C@H](C)[C@@H](O)CC1=O)[C@H](C)C[C@@H]2OC [TACROLIMUS ANHYDROUS]
- MST (Rattus norvegicus [41]): 6.5 days

Structure (SMILES): CN(c1ccccc1)c1cc(NCc2ccccc2)c(C(N)=O)cn1
- inhibition [5]: 40%
- IC50 [3]: > 1000 nM

Structure (SMILES): Cc1nccc(Nc2cc(NC3CCN(c4ccc(C#N)cn4)CC3)c(C(N)=O)cn2)n1
- IC50 [1]: 3.2 nM
- IC50 [2]: 5.4 nM
- IC50 [4]: 8100 nM

Structure (SMILES): Cc1nc2cc(Nc3cc(NC4CCN(c5ccc(C#N)cn5)CC4)c(C(N)=O)cn3)ccc2o1
- IC50 [1]: 400 nM
- IC50 [3]: 22 nM

Structure (SMILES): Cc1nccc(Nc2cc(N[C@@H]3CCN(c4ccc(C#N)cn4)C[C@@H]3F)c(C(N)=O)cn2)n1
- IC50 [2]: 0.24 nM
- IC50 [4]: > 100000 nM
